Published values collected from several papers.
Each line is one published result; the experiments were not run side by side.
Cell line: HepG2
Effect on: cell growth or viability

SMILES	method	concentration	time	measurement	value
CCOC(=O)c1cn(CC)c2cc(N3CCC(C)CC3)c(F)cc2c1=O	ATP luminescence	–	48 h	EC50	> 40 µM
CC(C)c1ccc(/C=C2\SC(=S)N(CC(=O)Nc3ccccc3)C2=O)cc1	MTT	10 µM	–	inhibition	17.5%
CCN(CC)CCCn1cccc1/C=N/NC(=O)Nc1cc2c(Nc3ccc(F)c(Cl)c3)ncnc2cc1O[C@H]1CCOC1	MTT	–	72 h	IC50	0.71 µM
COc1ccc(C=NNC(=O)c2sc(Nc3ccccc3)c(C(=O)Nc3ccc(OC)cc3)c2NC(C)=O)cc1	SRB	1 nM	48 h	viability	102%
Cc1ccc2nc(-c3ccc([N+](=O)[O-])cc3)n(Cc3ccccc3Cl)c2c1	MTT	–	–	IC50	34.3 µM
COc1ccc(NC(=O)c2c(Nc3ccccc3)sc(C#N)c2NC(=O)CNc2ccc(O)cc2)cc1	SRB	10 nM	48 h	viability	92.1%
Cc1ccc2nc(-c3ccco3)n(Cc3ccccc3)c2c1	MTT	–	–	IC50	55.5 µM
CCOC(=O)c1ccc(-n2c(C)cc(/C=C/c3ccc(OCC)cc3)c(C#N)c2=O)cc1	MTT	6.25 µM	24 h	viability	100%
CC(=O)Nc1cccc(-n2c(=O)n(C3CC3)c(=O)c3c(Nc4ccc(I)cc4F)n(C)c(=O)c(C)c32)c1	resazurin	390 pM	72 h	viability	103%
Cc1ccc(-c2cc(-c3ccc4oc(=O)cc(C)c4c3O)nc(N)n2)cc1	MTT	8 µg/mL	72 h	inhibition	0%
COc1ccc(NC(=O)c2c(Nc3ccccc3)sc(C#N)c2NC(=O)CNc2ccccc2[N+](=O)[O-])cc1	SRB	100 µM	48 h	viability	89.7%
CCOC(=O)c1ccc(-n2c(-c3ccc(C)cc3)cc(-c3ccc(O)cc3)c(C#N)c2=O)cc1	MTT	50 µM	24 h	viability	25.6%
C=CCn1c(-c2ccc(Cl)cc2)nc2ccc(C)cc21	MTT	–	–	IC50	38.8 µM
COc1ccc(NC(=O)c2c(Nc3ccccc3)sc(C#N)c2NC(=O)CNc2ccc(Cl)cc2)cc1	SRB	10 µM	48 h	viability	33.2%
Cc1cc(Nc2ccc(C(=O)N/N=C/c3ccncc3)cc2)c2cccc(O)c2n1	MTT	20 µM	–	inhibition	47.7%
Cc1ccc2nc(-c3ccc4c(c3)OCO4)[nH]c2c1	MTT	–	48 h	IC50	79 µM
CCn1cc(-c2nc(C)no2)c(=O)c2cc(F)c(N3CCC(C(C)C)CC3)cc21	ATP luminescence	–	48 h	EC50	> 40 µM
Cc1ccc2nc(-c3c4ccccc4cc4ccccc34)[nH]c2c1	MTT	–	48 h	IC50	21.4 µM
Cc1cc(Nc2ccc(C(=O)N/N=C/c3cc4ccccc4[nH]3)cc2)c2cccc(O)c2n1	MTT	20 µM	–	inhibition	54.1%
CCOC(=O)c1ccc(N2C(N)=C(C#N)C3(C(=O)Nc4ccccc43)C(C#N)=C2O)cc1 (stereo not drawn)	MTT	100 µM	24 h	viability	10.7%

SMILES	method	concentration	time	measurement	value
Cc1ccc2nc(-c3cccc([N+](=O)[O-])c3)[nH]c2c1	MTT	–	48 h	IC50	71.4 µM
CCOC(=O)c1ccc(NC(=O)C2=C3C(=Nc4ccccc43)NC2=O)cc1	MTT	100 µM	24 h	viability	35.6%
COc1ccc(NCC(=O)Nc2c(C#N)sc(Nc3ccccc3)c2C(=O)Nc2ccc(OC)cc2)cc1	SRB	1 nM	48 h	viability	97.2%
O=C(CN1C(=O)/C(=C/c2ccccc2)SC1=S)Nc1ccccc1	MTT	10 µM	–	inhibition	31.3%
COc1ccc(NC(=O)c2c(Nc3ccccc3)sc(C(=O)NN=Cc3ccc(OC)c(O)c3)c2NC(C)=O)cc1	SRB	100 µM	48 h	viability	22.4%
CCn1cc(-c2nc(C)no2)c(=O)c2cc(F)c(N3CCCCCC3)cc21	ATP luminescence	–	48 h	EC50	> 40 µM
COc1cc2ncnc(Nc3ccc(F)c(Cl)c3)c2cc1NC(=O)N/N=C/c1cccn1CCN1CCN(C)CC1	MTT	–	72 h	IC50	0.22 µM
O=C(CN1C(=O)/C(=C/c2cccc(O)c2)SC1=S)Nc1ccccc1	MTT	10 µM	–	inhibition	5.11%
CCOC(=O)c1ccc(-n2c(C)cc(C)c(C#N)c2=O)cc1	MTT	6.25 µM	24 h	viability	90.3%
COc1ccc(-c2cc(-c3ccc4oc(=O)cc(C)c4c3O)nc(N)n2)cc1	MTT	32 µg/mL	72 h	inhibition	15%
Cc1ccc2nc(-c3ccc(Cl)cc3)[nH]c2c1	MTT	–	48 h	IC50	28.9 µM
CCOC(=O)c1ccc(-n2c(C)cc(/C=C/c3ccc(OC)cc3)c(C#N)c2=O)cc1	MTT	12.5 µM	24 h	viability	83.5%
C=CCn1c(-c2ccc(OC)c(OC)c2)nc2ccccc21	MTT	–	–	IC50	53.8 µM
COc1ccc(NC(=O)c2c(Nc3ccccc3)sc(C#N)c2NC(=O)CNc2ccccc2)cc1	SRB	10 nM	48 h	viability	90.3%
CCOC(=O)c1ccc(-n2c(N)c(C#N)c(CC#N)c(C#N)c2=O)cc1	MTT	1.56 µM	24 h	viability	100%
Cc1cc(=O)oc2ccc(-c3cc(-c4ccc(Cl)cc4)nc(N)n3)c(O)c12	MTT	8 µg/mL	72 h	inhibition	39%
COc1cccc(NC(=O)CN2C(=O)/C(=C/c3ccccc3)SC2=S)c1	MTT	10 µM	–	inhibition	11.8%
Cc1cc(=O)oc2ccc(-c3cc(-c4ccc(Br)cc4)nc(N)n3)c(O)c12	MTT	8 µg/mL	72 h	inhibition	0%
COc1ccc(NC(=O)c2c(Nc3ccccc3)sc(C#N)c2NC(=O)CNc2ccc(C)cc2)cc1	SRB	100 µM	48 h	viability	62.3%
